Measured values gathered from unrelated publications.
CYP17A1: Steroid 17-alpha-hydroxylase/17,20 lyase (CYP17A1, Homo sapiens, UniProt P05093)
MRGPRX2: Mas-related G-protein coupled receptor member X2 (MRGPRX2, Homo sapiens, UniProt Q96LB1)

| SMILES | target | assay | setting | measurement | result |
| --- | --- | --- | --- | --- | --- |
| C/C(=C\[N+](=O)[O-])c1ccccc1 | OYE1 (Saccharomyces pastorianus, UniProt Q02899) | binding, absorbance |  | Kd | 170000 nM |
| CC(=O)C1=CC[C@H]2[C@@H]3CCC4=CC(=O)CC[C@]4(C)[C@H]3CC[C@]12C | CYP17A1 | binding, absorbance |  | Kd | 540 nM |
| NC(=O)[C@@H]1CCCN1C(=O)[C@H](CCC(=O)O)NC(=O)[C@@H]1CCC(=O)N1 | MRGPRX2 | calcium signal, agonist |  | EC50 | > 20 µM |
| Cc1cc2c(cc1Br)NC(=O)/C2=N/N=C1/C(=O)Nc2cc(Br)c(C)cc21 | Glycogen synthase kinase-3 beta (GSK3B, Homo sapiens, UniProt P49841) | enzyme activity, inhibitor |  | IC50 | ~0.03 nM |
| C/C=C1\NC(=O)[C@H](C)NC(=O)[C@@H](NC(=O)[C@@H](Cc2ccc(O)cc2)NC(=O)[C@@H](NC(=O)/C(C)=C/C)C(C)C)[C@@H](C)OC(=O)[C@H](CC[S+](C)[O-])NC(=O)[C@@H](CCC(=O)O)NC1=O (stereo partly drawn) | Chymotrypsin-like elastase family member 1 (CELA1, Sus scrofa, UniProt P00772) | enzyme activity, inhibitor, absorbance |  | IC50 | 7280 nM |
| Nc1ncc(-c2nc(N3CCOCC3)nc(N3CCOCC3)n2)c(C(F)F)n1 | Phosphatidylinositol 4,5-bisphosphate 3-kinase catalytic subunit alpha isoform (PIK3CA, Homo sapiens, UniProt P42336) | ligand displacement, TR-FRET |  | IC50 | 21.9 nM |
| CC(C)C[C@H](NC(=O)[C@H](Cc1ccccc1)NC(=O)c1cnccn1)B(O)O | Cathepsin G (CTSG, Homo sapiens, UniProt P08311) | enzyme activity, inhibitor |  | IC50 | 36000 nM |
| CCCc1cc(C)[nH]c(=O)c1CNC(=O)c1cc(-c2ccc(N3CCN(CCCCc4cn(CCN5C(=O)\C(=C/C=C/C=C6/N(CCC(=O)OCOC(C)=O)c7ccc(C(=O)OCOC(C)=O)cc7C6(C)C)C(=O)N(CC)C5=O)nn4)CC3)nc2)cc2c1cnn2C(C)C | Histone-lysine N-methyltransferase EZH2 (EZH2, Homo sapiens, UniProt Q15910) | enzyme activity, inhibitor, radiometric |  | IC50 | 21 nM |
| COC(=O)Nc1nc2cc(C(=O)c3ccc(F)cc3)ccc2[nH]1 | Vascular endothelial growth factor receptor 2 (KDR, Homo sapiens, UniProt P35968) | enzyme activity, inhibitor, TR-FRET |  | IC50 | 470 nM |
| CC(=O)[C@H]1CC[C@H]2[C@@H]3CCC4=CC(=O)CC[C@]4(C)[C@H]3CC[C@]12C | CYP17A1 | binding, absorbance |  | Kd | 740 nM |
| CC(C)=CCc1c(O)cc2c(c1O)C(=O)C[C@@H](c1ccc(O)cc1)O2 | Cytochrome P450 1A1 (CYP1A1, Homo sapiens, UniProt P04798) | enzyme activity, inhibitor, fluorescence | 15 min, pH 7.4 | Ki | 590 nM |
| C[C@@H](O)[C@@H]1NC(=O)[C@H](CCCCN)NC(=O)[C@H](Cc2c[nH]c3ccccc23)NC(=O)[C@H](Cc2ccccc2)NC(=O)[C@H](Cc2ccccc2)NC(=O)[C@H](CC(N)=O)NC(=O)[C@H](CCCCN)NC(=O)[C@@H](NC(=O)[C@@H]2CCCN2)CSSC[C@@H](C(=O)N[C@@H](CCCCN)C(=O)O)NC(=O)[C@H](CO)NC(=O)[C@H](CO)NC(=O)[C@H](Cc2ccccc2)NC1=O | MRGPRX2 | calcium signal, agonist |  | EC50 | 0.0794 µM |
| COc1cc(C(=O)N2CC[C@@H](O)[C@@H](N)C2)cc2nc(-c3cc4ccccc4n3CC3CC3)n(C)c12 | Vasopressin V1a receptor (AVPR1A, Homo sapiens, UniProt P37288) | calcium signal, antagonist, fluorescence |  | IC50 | 25100 nM |
| CC[C@H](C)[C@H](NC(=O)[C@@H]1CCCN1C(C)=O)C(=O)N[C@@H](CCC(=O)O)C(=O)N[C@H](C(=O)N[C@@H](CS)C(=O)N[C@@H](CCSC)C(=O)N[C@@H](Cc1ccc(O)cc1)C(=O)N[C@@H](CCCNC(=N)N)C(=O)N[C@@H](CCC(=O)O)C(=O)N1CCC[C@H]1C(N)=O)C(C)C | MRGPRX2 | calcium signal, agonist |  | EC50 | > 20 µM |
| Cc1c(Cc2cccc(N(C)S(=O)(=O)CCCN3CCN(c4ccc(Nc5c(C(N)=O)cnc6ccc(-c7cnc8ccccc8c7)cc56)cc4C(F)(F)F)CC3)c2)c(=O)oc2cc(OC(=O)N(C)C)ccc12 | Dual specificity mitogen-activated protein kinase kinase 1 (MAP2K1, Homo sapiens, UniProt Q02750) | enzyme activity, inhibitor, mobility shift |  | IC50 | 4970 nM |
